According to ChEMBL document CHEMBL1128728, “Synthesis and evaluation of terbenzimidazoles as topoisomerase I inhibitors” (J Med Chem, 1995):

Tested on: RPMI 8402
Test: Cytotoxicity against Camptothecin-resistant (CPT -K5) cell line
Type: functional, cell-based
Conditions: Homo sapiens
Method in brief: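 MTT tetrazolium assay in 96-well plates on CPT-K5, a camptothecin-resistant variant of human lymphoblast RPMI 8402, grown in suspension at 37 °C, 5% CO2 in RPMI medium with 10% heat-inactivated FBS, 2 mM L-glutamine, penicillin and streptomycin. Cells were exposed continuously to varying drug concentrations, with MTT read at the end of day 4. IC50 was calculated.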

| SMILES | IC50 [nM] |
| --- | --- |
| CCOc1ccc(-c2nc3cc(-c4nc5cc(N6CCN(C)CC6)ccc5[nH]4)ccc3[nH]2)cc1 | 900 |

Tested on: RPMI 8402
Test: Cytotoxicity against Human lymphoblast (RPMI 8402) cell line
Type: functional, cell-based
Conditions: not given
Method in brief: (§1)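 MTT microtiter tetrazolium assay; human lymphoblast RPMI 8402 and camptothecin-resistant CPT-K5 grown in suspension at 37 °C, 5% CO2, RPMI medium with 10% heat-inactivated FBS, 2 mM L-glutamine, penicillin 100 U/mL, streptomycin 0.1 mg/mL. Continuous exposure to varying drug concentrations; MTT read at end of day 4; IC50 calculated.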

| SMILES | IC50 [nM] |
| --- | --- |
| c1cc(-c2ccc3[nH]c(-c4ccc5[nH]c(-c6ccc7[nH]cnc7c6)nc5c4)nc3c2)ccn1 | 35 |
| N#Cc1ccc2[nH]c(-c3ccc4[nH]cnc4c3)nc2c1 | > 25000 |
| COc1ccc(-c2nc3cc(-c4nc5cc(-c6nc7cc(C#N)ccc7[nH]6)ccc5[nH]4)ccc3[nH]2)cc1 | > 20000 |
| c1ccc(-c2ccc3[nH]c(-c4ccc5[nH]c(-c6ccc7[nH]cnc7c6)nc5c4)nc3c2)nc1 | 160 |
| N#Cc1ccc2[nH]c(-c3ccc4[nH]c(-c5ccc6[nH]cnc6c5)nc4c3)nc2c1 | > 25000 |
| c1ccc(-c2ccc3[nH]c(-c4ccc5[nH]c(-c6ccc7[nH]cnc7c6)nc5c4)nc3c2)cc1 | 90 |
| c1cncc(-c2ccc3[nH]c(-c4ccc5[nH]c(-c6ccc7[nH]cnc7c6)nc5c4)nc3c2)c1 | 35 |
| COc1ccc(-c2nc3cc(-c4nc5cc(C#N)ccc5[nH]4)ccc3[nH]2)cc1 | 27000 |
| CCCc1ccc2[nH]c(-c3ccc4[nH]c(-c5ccc6[nH]cnc6c5)nc4c3)nc2c1 | 7600 |
| c1ccc2[nH]c(-c3ccc4[nH]c(-c5ccc6[nH]cnc6c5)nc4c3)nc2c1 | 14000 |
| CCOc1ccc(-c2nc3cc(-c4nc5cc(N6CCN(C)CC6)ccc5[nH]4)ccc3[nH]2)cc1 | 30 |

Tested on: KB 3-1
Test: Cytotoxicity against human epidermoid carcinoma (KB3-1) cell line
Type: functional, cell-based
Conditions: not given
Method in brief: (§2)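 KB3-1 epidermoid carcinoma cells and KBV-1, their vinblastine-selected MDR1-overexpressing variant, were grown as monolayers in 5% CO2 in Dulbecco's medium with 10% heat-inactivated FBS. Viability was measured by MTT tetrazolium microtiter assay after 4 days of continuous exposure to varying drug concentrations, and IC50 was calculated.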

| SMILES | IC50 [nM] |
| --- | --- |
| CCOc1ccc(-c2nc3cc(-c4nc5cc(N6CCN(C)CC6)ccc5[nH]4)ccc3[nH]2)cc1 | 10 |

Tested on: KB
Test: Cytotoxicity against human epidermoid carcinoma vinblastine-selected multidrug-resistant (KBV-1) cell line
Type: functional, cell-based
Conditions: not given
Method in brief: as §2

| SMILES | IC50 [nM] |
| --- | --- |
| CCOc1ccc(-c2nc3cc(-c4nc5cc(N6CCN(C)CC6)ccc5[nH]4)ccc3[nH]2)cc1 | 1200 |

Tested on: RPMI 8402
Test: Cytotoxicity against Camptothecin-resistant (CPT -K5) cell line.
Type: functional, cell-based
Conditions: Homo sapiens
Method in brief: as §1

| SMILES | IC50 [nM] |
| --- | --- |
| c1cc(-c2ccc3[nH]c(-c4ccc5[nH]c(-c6ccc7[nH]cnc7c6)nc5c4)nc3c2)ccn1 | 2500 |
| c1ccc(-c2ccc3[nH]c(-c4ccc5[nH]c(-c6ccc7[nH]cnc7c6)nc5c4)nc3c2)nc1 | 5800 |
| N#Cc1ccc2[nH]c(-c3ccc4[nH]c(-c5ccc6[nH]cnc6c5)nc4c3)nc2c1 | > 25000 |
| c1ccc(-c2ccc3[nH]c(-c4ccc5[nH]c(-c6ccc7[nH]cnc7c6)nc5c4)nc3c2)cc1 | 580 |
| c1cncc(-c2ccc3[nH]c(-c4ccc5[nH]c(-c6ccc7[nH]cnc7c6)nc5c4)nc3c2)c1 | 2500 |
| CCCc1ccc2[nH]c(-c3ccc4[nH]c(-c5ccc6[nH]cnc6c5)nc4c3)nc2c1 | 20000 |
| c1ccc2[nH]c(-c3ccc4[nH]c(-c5ccc6[nH]cnc6c5)nc4c3)nc2c1 | 28000 |

Tested on: KB 3-1
Test: Cytotoxicity against human epidermoid carcinoma (KB3-1) cell line.
Type: functional, cell-based
Conditions: not given
Method in brief: (§3)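 Human epidermoid carcinoma KB3-1 and vinblastine-selected MDR1-overexpressing KBV-1 grown as monolayers in 5% CO2, Dulbecco's medium with 10% heat-inactivated FBS. Cytotoxicity by MTT microtiter tetrazolium assay after continuous exposure to varying drug concentrations for 4 days; IC50 calculated.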

| SMILES | IC50 [nM] |
| --- | --- |
| c1cc(-c2ccc3[nH]c(-c4ccc5[nH]c(-c6ccc7[nH]cnc7c6)nc5c4)nc3c2)ccn1 | 20 |
| c1ccc(-c2ccc3[nH]c(-c4ccc5[nH]c(-c6ccc7[nH]cnc7c6)nc5c4)nc3c2)nc1 | 50 |
| c1ccc(-c2ccc3[nH]c(-c4ccc5[nH]c(-c6ccc7[nH]cnc7c6)nc5c4)nc3c2)cc1 | 580 |
| c1cncc(-c2ccc3[nH]c(-c4ccc5[nH]c(-c6ccc7[nH]cnc7c6)nc5c4)nc3c2)c1 | 20 |

Tested on: DNA topoisomerase 1 (Bos taurus)
Test: The compound was tested for topoisomerase-1 mediated DNA cleavage, activity is expressed as REC(relative effective concentration) i.e., concentration relative to Hoechst 33342.
Conditions: not given

| SMILES | Relative concentration |
| --- | --- |
| N#Cc1ccc2[nH]c(-c3ccc4[nH]cnc4c3)nc2c1 | 1000 |
| COc1ccc(-c2nc3cc(-c4nc5cc(-c6nc7cc(C#N)ccc7[nH]6)ccc5[nH]4)ccc3[nH]2)cc1 | 1000 |
| COc1ccc(-c2nc3cc(-c4nc5cc(C#N)ccc5[nH]4)ccc3[nH]2)cc1 | 3.3 |
| c1ccc2[nH]c(-c3ccc4[nH]c(-c5ccc6[nH]cnc6c5)nc4c3)nc2c1 | 1.1 |

Continued, values first:

| Relative concentration | SMILES |
| --- | --- |
| 2 | c1cc(-c2ccc3[nH]c(-c4ccc5[nH]c(-c6ccc7[nH]cnc7c6)nc5c4)nc3c2)ccn1 |
| 3.3 | c1ccc(-c2ccc3[nH]c(-c4ccc5[nH]c(-c6ccc7[nH]cnc7c6)nc5c4)nc3c2)nc1 |
| 1 | N#Cc1ccc2[nH]c(-c3ccc4[nH]c(-c5ccc6[nH]cnc6c5)nc4c3)nc2c1 |
| 2 | c1ccc(-c2ccc3[nH]c(-c4ccc5[nH]c(-c6ccc7[nH]cnc7c6)nc5c4)nc3c2)cc1 |
| 2 | c1cncc(-c2ccc3[nH]c(-c4ccc5[nH]c(-c6ccc7[nH]cnc7c6)nc5c4)nc3c2)c1 |
| 100 | CCCc1ccc2[nH]c(-c3ccc4[nH]c(-c5ccc6[nH]cnc6c5)nc4c3)nc2c1 |

Tested on: KB
Test: Cytotoxicity against human epidermoid carcinoma vinblastine-selected multidrug-resistant (KBV-1) cell line.
Type: functional, cell-based
Conditions: not given
Method in brief: as §3

| SMILES | IC50 [nM] |
| --- | --- |
| c1cc(-c2ccc3[nH]c(-c4ccc5[nH]c(-c6ccc7[nH]cnc7c6)nc5c4)nc3c2)ccn1 | 10 |
| c1ccc(-c2ccc3[nH]c(-c4ccc5[nH]c(-c6ccc7[nH]cnc7c6)nc5c4)nc3c2)nc1 | 90 |
| c1ccc(-c2ccc3[nH]c(-c4ccc5[nH]c(-c6ccc7[nH]cnc7c6)nc5c4)nc3c2)cc1 | 350 |
| c1cncc(-c2ccc3[nH]c(-c4ccc5[nH]c(-c6ccc7[nH]cnc7c6)nc5c4)nc3c2)c1 | 20 |
